The source made the active and inactive calls. The calls are words filed in the database; no cut-off is given here.
How the values were obtained:
[1] = target: Dual specificity mitogen-activated protein kinase kinase 1 (Homo sapiens) (UniProt Q02750); test: Inhibition of recombinant human MKK1 (2 to 393 residues) expressed in Escherichia coli at 10 uM using MBP as substrate incubated for 30 mins in presence of [gamma-33P]ATP by filter binding method relative to control
Outline: (§1)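 Kinase panel run robotically at 21 °C for 30 min, linear in time and enzyme. […] Compound tested at 1 or 10 µM. Activity given as percentage of incubations without compound, mean of triplicates ± S.D.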

[2] = target: Insulin receptor (Homo sapiens) (UniProt P06213); test: (§2) Inhibition of recombinant human N-terminal His6-tagged IR (1001 to 1382 residues) expressed in baculovirus infected Sf21 cells assessed as remaining activity at 10 uM using KKSRGDYMTMQIG as substrate incubated for 30 mins in presence of [gamma-33P]ATP by filter binding method relative to control
[3] = target: Casein kinase I isoform delta (Homo sapiens) (UniProt P48730); test: Inhibition of recombinant human N-terminal GST-tagged CK1delta (1 to 415 residues) expressed in Escherichia coli assessed as remaining activity at 10 uM using RRKDLHDDEEDEAMSITA as substrate incubated for 30 mins in presence of [gamma-33P]ATP by filter binding method relative to control
Outline: (§3)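 Robotic radiometric panel assay, 30 min at room temperature (21 °C), with 10 mM magnesium acetate. […] Compound at 1 or 10 µM. Residual activity expressed relative to compound-free control; triplicate average ± S.D.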

[4] = target: MAP kinase-interacting serine/threonine-protein kinase 2 (Homo sapiens) (UniProt Q9HBH9); test: Inhibition of recombinant human N-terminal GST/C-terminal His6-tagged MNK2alpha (2 to 465 residues) expressed in Escherichia coli assessed as remaining activity at 10 uM using eIF4E as substrate incubated for 30 mins in presence of [gamma-33P]ATP by filter binding method relative to control
[5] = target: Ribosomal protein S6 kinase alpha-1 (Homo sapiens) (UniProt Q15418); test: Inhibition of recombinant human N-terminal His6-tagged RSK1 (1 to 735 residues) expressed in baculovirus infected Sf21 cells assessed as remaining activity at 1 uM using KKLNRTLSVA as substrate incubated for 30 mins in presence of [gamma-33P]ATP by filter binding assay relative to control
[6] = target: Serine/threonine-protein kinase BRSK2 (Homo sapiens) (UniProt Q8IWQ3); test: Inhibition of recombinant human N-terminal His6-tagged BRSK2 (2 to 674 residues) expressed in baculovirus infected Sf21 cells assessed as remaining activity at 1 uM using KKLNRTLSFAEPG as substrate incubated for 30 mins in presence of [gamma-33P]ATP by filter binding method relative to control
Outline: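 Assays ran 30 min at 21 °C, robotically and in the linear range. Remaining activity is given relative to incubations lacking compound, as the average of triplicate determinations ± S.D.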

[7] = target: Eukaryotic elongation factor 2 kinase (Homo sapiens) (UniProt O00418); test: Inhibition of recombinant human N-terminal GST-tagged EF2K (2 to 725 residues) expressed in Escherichia coli assessed as remaining activity at 1 uM using RKKFGESKTKTKEFL as substrate incubated for 30 mins in presence of [gamma-33P]ATP by filter binding method relative to control; outline: as §1
[8] = tested on: RAC-alpha serine/threonine-protein kinase (Homo sapiens), P31749 [S473D]; test: as §2, with “human” for “human N-terminal”, “AKT1 S473D mutant (118” for “IR (1001”, “480” for “1382”, “crosstide peptide” for “KKSRGDYMTMQIG”
Outline: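 Radiometric panel assay run robotically at 21 °C for 30 min, linear in time and enzyme. […] Activity is expressed as percentage of the compound-omitted control, averaged from triplicates ± S.D.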

[9] = target: Protein kinase C alpha type (Homo sapiens) (UniProt P17252); test: Inhibition of recombinant human N-terminal His6-tagged PKCalpha (1 to 672 residues) expressed in baculovirus infected Sf21 cells assessed as remaining activity at 1 uM using Histone H1 as substrate incubated for 30 mins in presence of [gamma-33P]ATP by filter binding method relative to control
[10] = target: Calcium/calmodulin-dependent protein kinase kinase 2 (Homo sapiens) (UniProt Q96RR4); test: Inhibition of recombinant human N-terminal GST-tagged CAMKKbeta (1 to 541 residues) expressed in Escherichia coli assessed as remaining activity at 1 uM using DGEFLRTSCGSPNYAARRR as substrate incubated for 30 mins in presence of [gamma-33P]ATP by filter binding method relative to control; outline: as §3
[11] = target: MAP kinase-activated protein kinase 2 (Homo sapiens) (UniProt P49137); test: Inhibition of recombinant human N-terminal GST/C-terminal Myc-tagged MAPKAPK2 (46 to 400 residues) expressed in Escherichia coli assessed as remaining activity at 1 uM using KKLNRTLSVA as substrate incubated for 30 mins in presence of [gamma-33P]ATP by filter binding method relative to control
Outline: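 Incubations ran robotically for 30 min at room temperature (21 °C) under linear conditions. Results are percent activity remaining versus controls without compound, as the mean of triplicates ± S.D.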

mTORC2 (Homo sapiens) = mTORC2 (Homo sapiens) (UniProt P42345+Q6R327+Q9BVC4+Q9BPZ7); conditions: HEK293, dose 30-1000 nM, time 30.0 min
[12] = target: Mitogen-activated protein kinase 15 (Homo sapiens) (UniProt Q8TD08); test: Inhibition of recombinant human N-terminal His6-tagged ERK8 (2 to 544 residues) expressed in baculovirus infected Sf21 cells assessed as remaining activity at 1 uM using MBP as substrate incubated for 30 mins in presence of [gamma-33P]ATP by filter binding method relative to control
Outline: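 Radiometric kinase panel run robotically at room temperature (21 °C) for 30 min, linear in time and enzyme. […] Activity is expressed as percent of control without compound, from triplicate determinations ± S.D.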

[13] = target: Mitogen-activated protein kinase 9 (Homo sapiens) (UniProt P45984); test: Inhibition of recombinant human N-terminal His6-tagged JNK2alpha2 (1 to 424 residues) expressed in baculovirus infected Sf21 cells assessed as remaining activity at 1 uM using ATF2 as substrate incubated for 30 mins in presence of [gamma-33P]ATP by filter binding method relative to control
MEF = test: Inhibition of mTORC2 in MEF cells assessed as reduction in NDRG1 phosphorylation incubated ay 1 uM for 30 mins by immunoblot analysis; assay type: cell-based; conditions: Mus musculus
Outline: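 Cells (MEFs, wild-type or knockout, or HeLa) kept in 10% serum, then exposed 30 min to inhibitor or vehicle at the stated level. Washed twice in ice-cold PBS and lysed in Tris lysis buffer with CHAPS, phosphatase and protease inhibitors. Lysates cleared at 18000 g and immunoblotted with phospho-specific antibodies and ECL detection. Blots are representative of three experiments.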

mTORC1 (Homo sapiens) = mTORC1 (Homo sapiens) (UniProt P42345+Q8N122+Q9BVC4); conditions: HEK293, dose 30.0 nM, time 30.0 min

Sequence of Calcium/calmodulin-dependent protein kinase kinase 2 (Homo sapiens) (Q96RR4 2-588 limits assumed): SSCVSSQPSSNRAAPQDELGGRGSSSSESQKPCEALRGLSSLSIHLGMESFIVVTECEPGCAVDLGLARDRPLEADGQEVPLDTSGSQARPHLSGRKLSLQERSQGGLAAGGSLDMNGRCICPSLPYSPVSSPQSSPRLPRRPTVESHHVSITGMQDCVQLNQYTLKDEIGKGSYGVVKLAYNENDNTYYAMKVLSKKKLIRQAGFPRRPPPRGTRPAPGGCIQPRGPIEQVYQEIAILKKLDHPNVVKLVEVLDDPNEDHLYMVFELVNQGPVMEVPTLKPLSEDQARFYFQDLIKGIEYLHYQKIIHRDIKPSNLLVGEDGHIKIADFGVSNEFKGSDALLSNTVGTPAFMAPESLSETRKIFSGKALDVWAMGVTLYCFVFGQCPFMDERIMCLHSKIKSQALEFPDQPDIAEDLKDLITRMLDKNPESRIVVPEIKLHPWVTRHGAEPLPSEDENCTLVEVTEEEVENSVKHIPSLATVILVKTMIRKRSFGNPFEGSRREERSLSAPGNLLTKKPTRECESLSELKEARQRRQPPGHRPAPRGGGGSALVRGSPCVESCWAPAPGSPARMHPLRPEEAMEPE
Sequence of MAP kinase-activated protein kinase 2 (Homo sapiens) (P49137 whole entry, looked up, the tested form may be a part): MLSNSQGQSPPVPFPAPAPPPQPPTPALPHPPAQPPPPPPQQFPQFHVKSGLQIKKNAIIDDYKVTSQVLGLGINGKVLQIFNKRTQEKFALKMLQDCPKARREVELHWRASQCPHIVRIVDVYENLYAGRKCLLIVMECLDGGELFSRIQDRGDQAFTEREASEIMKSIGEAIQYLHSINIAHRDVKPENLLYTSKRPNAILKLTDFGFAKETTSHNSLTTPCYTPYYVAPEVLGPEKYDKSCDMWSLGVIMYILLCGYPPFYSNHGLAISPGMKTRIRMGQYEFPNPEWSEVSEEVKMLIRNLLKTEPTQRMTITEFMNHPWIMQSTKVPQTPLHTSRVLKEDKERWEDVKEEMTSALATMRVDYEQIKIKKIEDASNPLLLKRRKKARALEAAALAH
Sequence of RAC-alpha serine/threonine-protein kinase (Homo sapiens), P31749 [S473D] (P31749 whole entry S473D): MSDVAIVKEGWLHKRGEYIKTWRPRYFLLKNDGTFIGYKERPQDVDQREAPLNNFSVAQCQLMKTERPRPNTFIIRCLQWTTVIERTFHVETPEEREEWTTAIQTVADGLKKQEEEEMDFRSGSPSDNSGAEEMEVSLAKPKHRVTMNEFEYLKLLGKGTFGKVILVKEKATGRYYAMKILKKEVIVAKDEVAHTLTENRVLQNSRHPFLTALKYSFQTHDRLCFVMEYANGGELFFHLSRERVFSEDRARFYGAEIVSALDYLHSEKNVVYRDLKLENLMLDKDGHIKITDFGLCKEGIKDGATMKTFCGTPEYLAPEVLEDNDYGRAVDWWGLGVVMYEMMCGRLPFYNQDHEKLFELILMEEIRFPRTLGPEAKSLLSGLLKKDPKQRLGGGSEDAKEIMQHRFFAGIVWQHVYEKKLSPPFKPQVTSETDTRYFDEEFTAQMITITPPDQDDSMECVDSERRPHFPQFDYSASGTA
Sequence of Mitogen-activated protein kinase 9 (Homo sapiens) (P45984 whole entry, looked up, the tested form may be a part): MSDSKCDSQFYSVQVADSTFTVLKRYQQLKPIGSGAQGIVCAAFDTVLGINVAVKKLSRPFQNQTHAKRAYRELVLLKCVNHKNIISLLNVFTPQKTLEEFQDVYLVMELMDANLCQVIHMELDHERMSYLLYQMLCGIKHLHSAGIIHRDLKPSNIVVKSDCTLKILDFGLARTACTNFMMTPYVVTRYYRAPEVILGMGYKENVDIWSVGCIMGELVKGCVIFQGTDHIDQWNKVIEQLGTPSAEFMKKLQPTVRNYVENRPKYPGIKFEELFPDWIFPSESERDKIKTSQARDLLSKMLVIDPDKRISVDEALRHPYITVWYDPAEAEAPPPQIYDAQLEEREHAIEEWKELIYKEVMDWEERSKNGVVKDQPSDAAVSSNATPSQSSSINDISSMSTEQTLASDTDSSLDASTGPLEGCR
Sequence of Ribosomal protein S6 kinase alpha-1 (Homo sapiens) (Q15418 whole entry, the tested form may be a part): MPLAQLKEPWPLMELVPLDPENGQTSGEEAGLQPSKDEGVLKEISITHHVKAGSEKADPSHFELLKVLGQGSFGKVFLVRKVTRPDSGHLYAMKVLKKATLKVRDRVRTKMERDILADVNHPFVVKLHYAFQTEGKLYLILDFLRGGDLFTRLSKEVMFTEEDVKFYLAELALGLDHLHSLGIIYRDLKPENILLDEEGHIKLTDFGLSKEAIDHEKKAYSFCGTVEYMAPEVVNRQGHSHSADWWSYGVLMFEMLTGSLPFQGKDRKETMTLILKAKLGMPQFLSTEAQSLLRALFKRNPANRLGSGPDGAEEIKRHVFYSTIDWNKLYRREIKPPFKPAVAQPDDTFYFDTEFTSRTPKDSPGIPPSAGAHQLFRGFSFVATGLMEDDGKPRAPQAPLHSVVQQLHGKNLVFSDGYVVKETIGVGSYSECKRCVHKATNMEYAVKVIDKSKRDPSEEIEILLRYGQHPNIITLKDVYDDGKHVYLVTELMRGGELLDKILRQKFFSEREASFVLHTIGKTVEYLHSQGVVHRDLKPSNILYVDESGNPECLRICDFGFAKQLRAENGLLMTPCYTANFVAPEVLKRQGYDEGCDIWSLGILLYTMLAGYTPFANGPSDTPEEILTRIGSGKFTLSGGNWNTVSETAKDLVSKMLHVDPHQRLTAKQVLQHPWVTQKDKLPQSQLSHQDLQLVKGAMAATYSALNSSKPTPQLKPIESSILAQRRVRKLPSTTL
Sequence of Insulin receptor (Homo sapiens) (P06213 28-758 limits assumed): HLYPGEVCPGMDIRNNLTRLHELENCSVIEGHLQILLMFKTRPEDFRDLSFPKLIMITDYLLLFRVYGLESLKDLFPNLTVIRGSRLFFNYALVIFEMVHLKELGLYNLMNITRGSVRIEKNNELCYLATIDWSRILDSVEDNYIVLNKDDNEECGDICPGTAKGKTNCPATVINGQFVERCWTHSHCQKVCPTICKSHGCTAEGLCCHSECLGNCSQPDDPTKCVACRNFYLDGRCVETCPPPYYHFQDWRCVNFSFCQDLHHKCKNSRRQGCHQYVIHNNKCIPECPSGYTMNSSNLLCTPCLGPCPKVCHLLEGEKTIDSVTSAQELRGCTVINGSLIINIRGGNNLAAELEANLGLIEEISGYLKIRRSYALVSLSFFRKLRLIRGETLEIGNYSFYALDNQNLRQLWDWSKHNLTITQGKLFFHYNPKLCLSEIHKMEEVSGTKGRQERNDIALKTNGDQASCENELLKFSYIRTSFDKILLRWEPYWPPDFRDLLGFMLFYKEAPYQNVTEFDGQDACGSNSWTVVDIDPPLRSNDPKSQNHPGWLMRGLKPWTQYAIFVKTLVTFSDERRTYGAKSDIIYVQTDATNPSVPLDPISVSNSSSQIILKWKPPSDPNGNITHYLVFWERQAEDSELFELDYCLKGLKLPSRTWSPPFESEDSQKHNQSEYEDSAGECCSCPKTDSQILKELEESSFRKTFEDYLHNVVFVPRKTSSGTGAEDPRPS
Sequence of Insulin receptor (Homo sapiens) (P06213 763-1382 limits assumed): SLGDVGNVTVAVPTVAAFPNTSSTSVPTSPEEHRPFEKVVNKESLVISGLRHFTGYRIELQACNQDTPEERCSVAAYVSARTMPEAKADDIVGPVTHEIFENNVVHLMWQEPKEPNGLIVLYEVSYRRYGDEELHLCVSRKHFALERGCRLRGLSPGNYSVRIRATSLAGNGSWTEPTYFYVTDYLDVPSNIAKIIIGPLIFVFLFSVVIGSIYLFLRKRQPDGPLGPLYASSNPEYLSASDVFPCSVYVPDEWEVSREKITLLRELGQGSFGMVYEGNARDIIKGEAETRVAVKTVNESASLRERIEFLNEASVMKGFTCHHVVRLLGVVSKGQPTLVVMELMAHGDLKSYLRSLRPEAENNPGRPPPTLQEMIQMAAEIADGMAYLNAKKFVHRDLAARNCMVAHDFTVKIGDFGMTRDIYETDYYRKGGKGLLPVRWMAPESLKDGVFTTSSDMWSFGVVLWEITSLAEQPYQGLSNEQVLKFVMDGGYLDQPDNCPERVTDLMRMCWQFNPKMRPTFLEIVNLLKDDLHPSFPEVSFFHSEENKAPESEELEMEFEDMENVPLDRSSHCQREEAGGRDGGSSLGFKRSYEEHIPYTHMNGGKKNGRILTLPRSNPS

Q: For COc1ccc(-c2ccc3c(N4CCOCC4)nc(N4C[C@@H](C)O[C@@H](C)C4)nc3n2)cc1CO [Ku-0063794], which inhibition [1] is on record?
A: Its inhibition is 55%.

Q: What about the Activity [2] of the same compound?
A: The Activity was 67%.

Q: What about the Activity [3] of the same compound?
A: The Activity was 109%.

Q: What about the Activity [4] of the same compound?
A: The Activity was 92%.

Q: What about the Activity [5] of the same compound?
A: Its Activity is 100%.

Q: What about the Activity [6] of the same compound?
A: The Activity was 90%.

Q: What about the Activity [7] of the same compound?
A: The Activity was 88%.

Q: And the Activity [8]?
A: The Activity was 90%.

Q: And the Activity [9]?
A: Its Activity is 106%.

Q: What about the Activity [10] of the same compound?
A: The Activity was 108%.

Q: And the Activity [11]?
A: The Activity was 98%.

Q: And the inhibition (mTORC2 (Homo sapiens))?
A: The inhibition was “Active”.

Q: And the Activity [12]?
A: Its Activity is 88%.

Q: What about the Activity [13] of the same compound?
A: The Activity was 101%.

Q: What about the inhibition (MEF) of the same compound?
A: Its inhibition is “Active”.

Q: And the inhibition (mTORC1 (Homo sapiens))?
A: Its inhibition is “Active”.

Reference: ChEMBL document CHEMBL5678799 (Biochem J, 2009)
